Drawing on ChEMBL document CHEMBL3045478, “Insect antifeedant flavonoids from Gnaphalium affine D. Don” (2000), this text covers ED50 and pED50 for ten compounds.

The structures appear in SMILES notation. Active and inactive are the calls of the source. No cut-off for these calls is given here.

This test deals with Spodoptera litura. Briefly: Antifeedant activity against Spodoptera litura in compound treated cork borer from fresh sweet potato leaves by Choice Leaf-Disk Bioassay. The test is classed as functional. In short, it runs like this: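 Partly eaten disks were photocopied and scanned to digital files, and each treated disk was measured against an intact disk. Antifeedant index (AFI) = % treated consumed/(% treated + % control consumed) × 100. The effective dose was taken as the midpoint between complete inhibition and no effect.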

With `COc1ccc(/C=C/C(=O)c2c(O)cc(OC)cc2OC)cc1` [FLAVOKAWAIN A], the ED50 came out at 90 ×10⁻⁷ mol/cm2 and the pED50 is 5.05. With `COc1ccc(-c2cc(=O)c3c(OC)c(OC)c(OC)c(OC)c3o2)cc1` [TANGERETIN], the ED50 is 2.8 ×10⁻⁷ mol/cm2 and the pED50 amounted to 6.55. In the same order, the values of `COc1ccc(-c2oc3c(OC)c(OC)c(OC)c(O)c3c(=O)c2OC)cc1` [5-HYDROXYAURANETIN] are 1.1 ×10⁻⁷ mol/cm2 and 6.96. The corresponding values for `C=C(C)[C@H]1Cc2c(ccc3c2O[C@@H]2COc4cc(OC)c(OC)cc4[C@@H]2C3=O)O1` [ROTENONE] are 1.5 ×10⁻⁷ mol/cm2 and 6.82. With `O=c1c(O)c(-c2ccc(O)c(O)c2)oc2cc(O)cc(O)c12`, the ED50 entry was “inactive”. Still for that read-out and setting: to `COc1cc(O)c2c(=O)c(OC)c(-c3ccc(OC)c(OC)c3)oc2c1` belongs “inactive”. Regarding `COc1cc2oc(-c3ccccc3)c(OC)c(=O)c2c(O)c1O`, the ED50 stood at 0.25 ×10⁻⁷ mol/cm2 and the pED50 came to 7.6. The corresponding values for `COc1cc(O)cc(O)c1C(=O)/C=C/c1ccc(O)cc1` [HELICHRYSETIN] are 3.8 ×10⁻⁷ mol/cm2 and 6.42. In the same order, the values of `COc1c(OC)c(O)c2c(=O)c(OC)c(-c3ccccc3)oc2c1OC` are 0.2 ×10⁻⁷ mol/cm2 and 7.7. In turn, `COc1ccc(-c2cc(=O)c3c(O)c(OC)c(OC)c(OC)c3o2)cc1` [GARDENIN B] gave an ED50 of 1.8 ×10⁻⁷ mol/cm2 and a pED50 of 6.74.
